Compound activity as filed in PubChem BioAssay.
The list is not random: actives were taken first. Their share in the collection is about 3.7%.
KCNQ1 act = potentiates or activates the human KCNQ1 potassium channel; CHO-K1 KCNQ1, thallium flux FluxOR fluorescence; hits give high values; B-score at 10 µM; actives 0.35% (n = 310,000); AID 2648;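 active = fluorescence ratio B-score, a plate-corrected score, at least three library SD, with initial intensity B-score within 5 SD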
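Assay system: CHO-K1 cells stably expressing KCNQ1. Medium: assay buffer for compound exposure, DMSO matched across wells. Timing: 37 °C overnight plating, 90-min dark dye load, 20-min compound pretreatment. Signal: kinetic FluxOR fluorescence, 10 s baseline plus 110 s post-stimulus.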
KCNK3 block = human KCNK3 channel inhibition, primary screen. O14649. CHO-KCNK3 thallium flux, FluxOR fluorescence; hits give low values. B-score at 10 µM. actives 0.84% (n = 340,000). AID 602410;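 active = B-score under library mean minus 4 SD, starting fluorescence ratio at most library mean plus 5 SD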;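 note: more negative B-score means stronger inhibition of thallium flux through KCNK3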
hERG rescue = hERG (human) protection from proarrhythmic block. CHO-hERG, FluxOR thallium flux, dofetilide IC70 present. activation (rescue from dofetilide block), less the hit threshold, % at 10 µM. actives 0.51% (n = 310,000);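 active = activation above the mean of controls blocked by dofetilide plus 5 SD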;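 note: thallium influx through hERG after potassium depolarization seen as dye fluorescence rise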
Kir21 inh = inhibitors of mouse Kir2.1 inward-rectifier potassium channel; P35561; HEK293-Kir2.1, FluxOR thallium flux fluorescence; hits give low values; B-score at 10 µM; actives 0.85% (n = 310,000); AID 1672;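 active = fluorescence ratio B-score at or below minus 3 SD of library scores, with starting-brightness B-score within 2 SD, cut at about -4.2 in these data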;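 note: channel flux triggered by added potassium and thallium sulfate stimulus; B-score of peak minus minimum fluorescence over baseline after thallium stimulus; more negative B-score means stronger Kir2.1 block with less thallium influx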
Target sequence (P35561 whole entry, looked up): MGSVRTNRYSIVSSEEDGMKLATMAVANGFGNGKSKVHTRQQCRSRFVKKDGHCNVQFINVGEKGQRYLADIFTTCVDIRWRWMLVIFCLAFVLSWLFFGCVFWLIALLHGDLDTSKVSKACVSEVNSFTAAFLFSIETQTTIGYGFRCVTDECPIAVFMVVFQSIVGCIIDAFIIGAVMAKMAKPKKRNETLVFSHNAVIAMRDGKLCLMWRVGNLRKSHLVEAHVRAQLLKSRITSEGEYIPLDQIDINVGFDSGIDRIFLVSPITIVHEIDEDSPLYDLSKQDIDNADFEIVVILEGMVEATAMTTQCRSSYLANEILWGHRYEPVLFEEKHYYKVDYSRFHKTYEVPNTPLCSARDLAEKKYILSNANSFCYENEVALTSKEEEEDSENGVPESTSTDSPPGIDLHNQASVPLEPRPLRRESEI
KCNQ1 inh = human KCNQ1 channel inhibition; CHO-K1 KCNQ1, FluxOR thallium flux fluorescence; hits give high values; B-score at 10 µM; P51787; AID 2642; actives 1.3% (n = 310,000);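 active = compounds whose thallium flux B-score, printed positive for inhibition, exceeds three library SD while starting fluorescence stays within three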;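 note: channel opened by potassium depolarization with thallium stimulus after 20 min compound exposure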
KCNK9 block = human KCNK9 channel inhibition | Q9NPC2 | HEK293 KCNK9, FluxOR thallium flux fluorescence; hits give low values | B-score at 10 µM | actives 1.2% (n = 310,000) | AID 488922;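 active = ratio B-score over 3 SD below the library mean, with starting fluorescence within 5 SD of its mean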;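 note: negative B-score means less thallium flux so channel inhibition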
KCNK3 inh conf = confirmation of human KCNK3 two-pore domain potassium channel inhibitors; shares compounds with KCNK3 block; CHO-KCNK3 thallium flux, FluxOR fluorescence; 0% buffer, 100% carvedilol maximal block; ratio percent of control, % at 10 µM; actives 99% (n = 2,400); AID 651638;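 active = ratio percent of control, averaged over triplicates, above buffer control mean plus 5 SD, cut at about 64% in these data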;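 note: ratio is the fluorescence rise from min to max over baseline after thallium stimulus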
KCNK3 uninduced = KCNK3 inhibitor counter-screen hit in non-induced cells; shares compounds with KCNK3 block; non-induced KCNK3 parental cells, FluxOR thallium flux; hits give low values; thallium flux ratio (lower = more inhibition) at 10 µM; actives 40% (n = 2,400);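 active = thallium flux ratio, averaged over three wells, more than 5 SD below the buffer control mean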;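 note: host cells are CHO cells without KCNK3 induction; ratio is peak minus trough fluorescence over baseline then normalized to buffer controls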
Starred values were filed as active, the others as inactive; i = inactive; nt = no result given.

SMILES	KCNQ1 act	KCNK3 block	hERG rescue	Kir21 inh	KCNQ1 inh	KCNK9 block	KCNK3 inh conf	KCNK3 uninduced
CC#CCN1c2ccccc2[C@]23C[C@@H](C(=O)OC)N(C(=O)c4ccc(Br)cc4)C2=NC(C(=O)OC)=C(C(=O)OC)[C@H]13	i	nt	-4	-0.21	i	i	nt	nt
COc1ccc(CNc2nc(-c3ccccc3)nc3ccccc23)cc1OC	i	-17*	-6	0.65	i	i	114*	0.14*
COC(=O)[C@@H]1CC[C@H](C)[C@@H](c2ccc(C)cc2)N1C(=O)c1ccc(/C=N/OCC[C@@H]2C=C[C@H](OC(C)=O)[C@@H](COC(C)=O)O2)cc1	i	nt	-3	0.31	i	i	nt	nt
COc1ccc(CNC(=O)c2ccc3c(=O)n(-c4ccccc4)c(=O)[nH]c3c2)cc1	i	i	-3	-0.72	i	i	nt	nt
COc1cc(C(c2nnnn2C2CCCC2)N2CCN(C(=O)c3ccco3)CC2)cc(OC)c1OC (stereo unspecified)	i	i	-4	-0.58	i	i	nt	nt
O=C(COC(=O)c1ccco1)Nc1cccc(S(=O)(=O)N2CCCCC2)c1	nt	i	nt	nt	nt	nt	nt	nt
CCOc1ccccc1N1CCN(C(=S)NCc2ccc(Cl)cc2)CC1	i	-9*	-12	-0.05	i	i	119*	i
Cc1cc(C)c(CN2CCN(C(=O)Cn3cnc4c(OCc5ccccc5)ncnc43)CC2)c(C)c1	nt	i	nt	nt	nt	nt	nt	nt
CSc1cccc(CN2CCC(CO)(Cc3cccc(C(F)(F)F)c3)CC2)c1	i	-11*	-18	-1.6	i	i	116*	0.15*
O=S(=O)(c1cccc(COc2ccc(Cl)cc2Cl)c1)N1CCOCC1	i	-9.9*	-14	-1.1	i	i	122*	0.16*
Cc1cc(O)c(C(C)C)cc1C1(c2cc(C(C)C)c(O)cc2C)OC(=O)c2ccccc21	i	-9.1*	-1	-3.1	i	i	120*	0.15*
Cc1cccc2c1-c1sc(C(=O)N3CCc4ccccc4C3)cc1CO2	i	-8.7*	-7	0.57	i	i	87*	0.14*
Cc1ccc(OCC(=O)NC(=S)Nc2ccc(Br)c(C)n2)cc1	i	i	-7	-0.95	i	i	nt	nt
O=C(COc1ccccc1F)N1CCCc2ccccc21	i	i	-7	1.9	i	i	nt	nt
CCOc1ccc(CNS(=O)(=O)c2cccs2)cc1OCC	i	i	-7	2.4	i	i	nt	nt
COc1ccccc1N(C)C(=O)c1cc(S(=O)(=O)N2CCCC2)cn1C	i	i	-8	1.3	i	i	nt	nt
CCN1C(=O)/C(=C\c2ccncc2)SC1=S	i	i	-3	-0.66	i	i	nt	nt
Cc1ccccc1S(=O)(=O)N1[C@@H](c2ccc(Cl)cc2)C(C(=O)O)=CC[C@H]1c1ccc(Cl)cc1	nt	i	nt	nt	nt	nt	nt	nt
Nc1ncnc2c1c(-c1ccc(Oc3ccccc3)cc1)cn2C1CCCC1	nt	-12*	nt	nt	nt	nt	115*	i
Cc1cc(OCC(=O)N2CCc3ccccc3C2)c(C)cc1Br	i	-8.8*	-4	-0.76	i	i	130*	0.14*
Cc1ccc2nc(-c3ccccc3)cc(C(=O)N(C)CC(=O)Nc3ccccc3Br)c2c1	i	-14*	-19	-0.31	i	i	110*	i
Cc1ccc(S(=O)(=O)CCC(=O)Nc2nnc(-c3ccccc3S(C)(=O)=O)o2)cc1	i	i	-3	0.27	i	i	nt	nt
Cc1cccc(SC2CCN(C(=O)C3CCC(=O)N(C4CC4)C3)CC2)c1 (stereo unspecified)	i	i	-9	0.17	i	i	nt	nt
Cc1cccc(-c2cc3nc4c(c(N5CCOCC5)n3n2)CCCC4)c1	i	i	-7	-1.2	i	i	nt	nt
C[C@H]1CN([C@@H](C)CO)C(=O)c2cc(NS(=O)(=O)c3ccc(Cl)cc3)ccc2O[C@@H]1CN(C)CC1CCCCC1	nt	-13*	nt	nt	nt	nt	93*	i
SMILES	KCNQ1 act	KCNK3 block	hERG rescue	Kir21 inh	KCNQ1 inh	KCNK9 block	KCNK3 inh conf	KCNK3 uninduced
Cc1cc(/C=N/NC(=O)c2ccccn2)c(C)n1-c1cccc([N+](=O)[O-])c1	i	-9*	-3	0.9	i	i	88*	i
O=C(Cn1nc(-c2ccccc2)nc1-c1ccccc1)OC1CCCCC1	i	-10*	-10	-0.25	i	i	104*	i
COC(=O)c1c(NC(=O)C2SC(=NC3CCCCC3)C(C(N)=O)=C2N)sc2c1CCCC2 (stereo unspecified)	i	i	-13	0.97	i	i	nt	nt
CCCCN(Cc1ccco1)C(=O)C1CCCN(c2ncnc3c2nc2n3CCCCC2)C1 (stereo unspecified)	i	-11*	-15	0.08	i	i	97*	i
COc1cccc(CN(C)Cc2cc(=O)oc3cc(O)c(Cl)cc23)c1	i	i	-14	-0.17	i	i	nt	nt
CN(c1ccc(Cl)cc1)c1cc(=O)n(C)c2ccccc12	i	-8.8*	-5	-7*	i	i	98*	i
CCCCCN1C=CC=C/C1=C\C=C(C#N)C#N	i	i	-3	0.1	i	i	nt	nt
CCCc1ccc2oc(C(=O)N(Cc3nccn3C)C(C)C)c(C)c2c1	i	-11*	-7	0.02	i	i	113*	i
O=C(O)c1cccc(NS(=O)(=O)c2ccc(C3CCCCC3)cc2)c1	i	i	-10	0.09	i	i	nt	nt
Cc1ccc(NC(=S)N(CCN2CCOCC2)Cc2cc3cc4c(cc3[nH]c2=O)OCCO4)cc1	i	-8.9*	-12	0.34	i	i	98*	i
O=C(Cc1ccccc1)Nc1cccc(-c2nc3ncccc3o2)c1	i	-10*	-2	-1.5	i	i	64*	i
Cc1nc(N2CCN(C(=O)c3cccs3)CC2)c2c3c(sc2n1)CCCC3	i	-10*	-11	-0.55	i	i	92*	i
COc1ccc(S(=O)(=O)N2CCCCC2)cc1NC(=O)c1cccc(S(=O)(=O)N2CCOCC2)c1	nt	i	nt	nt	nt	nt	nt	nt
COCCn1c(SCc2cccc(F)c2)nc2cc(C(=O)OC)ccc2c1=O	i	-9*	-4	-1.2	i	i	107*	i
Fc1ccc(CNC(=S)NCc2cccc(Cl)c2)cc1	i	-9.4*	-20	-4.4*	i	i	113*	i
Cc1ccc([N+](=O)[O-])c(OCCCN2CCC(Cc3ccccc3)CC2)c1	i	-8.8*	-19	-9.9*	7*	i	119*	0.13*
